Sampled rows, rich in hits. Any-hit rate of the full collection: about 1.5%.
PKA-R2B activ: activators of human PKA-R2B complex; PKA-R2B holoenzyme dissociation, Cy5-IP20 fluorescence polarization; R2B truncated from residue 108, S112A mutant; 0% DMSO only, 100% 113 µM cGMP; activation, % at 11.4 µM; actives 0.079% (n = 340,000);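 active = activation above a cutoff set at the mean over all compounds plus 3 SD, cut at about 18% in these data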;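 note: higher means more holoenzyme dissociation and a rise in polarization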
TbMetRS inhib: blocks T. brucei methionyl-tRNA synthetase activity; purified T. brucei MetRS, ATP depletion, Kinase-Glo luminescence; actives 0.4% (n = 360,000); inhibition, % at 11.9 µM;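 active = inhibition above a per-plate cutoff of the control wells' mean inhibition plus 3 SD, cut at about 5.5% in these data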
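Measured by: Kinase-Glo luciferase luminescence reporting remaining unconsumed ATP. Material: purified T. brucei MetRS enzyme. Doses: 11.9 µM compound single dose, 0.9% DMSO. Medium: HEPES buffer containing pyrophosphatase, BSA, spermine, DTT. Times: 15 min preincubation, 2 h reaction, all 25 °C. Reagent: methionine, ATP and bulk E. coli tRNA.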
H9c2 protect: protects H9c2 cardiomyocytes from peroxide injury | H2O2 injury protection, ATPLite, 2 h | protection from H2O2 cell death, % at 20 µM | actives 0.63% (n = 360,000) | AID 588492;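 active = compounds giving at least 50% protection of heart cells from peroxide-induced death in the single-dose screen, raw or plate-pattern-corrected value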
Rin1 Abl inh: human Rin1-Abl interaction inhibition; TR-FRET Rin1/Abl binding, biochemical; inhibition, % at 7.35 µM; actives 0.4% (n = 360,000); in the data active = inhibition above about 5%, passing the limit was not always enough
Target sequence (P00519 whole entry, looked up): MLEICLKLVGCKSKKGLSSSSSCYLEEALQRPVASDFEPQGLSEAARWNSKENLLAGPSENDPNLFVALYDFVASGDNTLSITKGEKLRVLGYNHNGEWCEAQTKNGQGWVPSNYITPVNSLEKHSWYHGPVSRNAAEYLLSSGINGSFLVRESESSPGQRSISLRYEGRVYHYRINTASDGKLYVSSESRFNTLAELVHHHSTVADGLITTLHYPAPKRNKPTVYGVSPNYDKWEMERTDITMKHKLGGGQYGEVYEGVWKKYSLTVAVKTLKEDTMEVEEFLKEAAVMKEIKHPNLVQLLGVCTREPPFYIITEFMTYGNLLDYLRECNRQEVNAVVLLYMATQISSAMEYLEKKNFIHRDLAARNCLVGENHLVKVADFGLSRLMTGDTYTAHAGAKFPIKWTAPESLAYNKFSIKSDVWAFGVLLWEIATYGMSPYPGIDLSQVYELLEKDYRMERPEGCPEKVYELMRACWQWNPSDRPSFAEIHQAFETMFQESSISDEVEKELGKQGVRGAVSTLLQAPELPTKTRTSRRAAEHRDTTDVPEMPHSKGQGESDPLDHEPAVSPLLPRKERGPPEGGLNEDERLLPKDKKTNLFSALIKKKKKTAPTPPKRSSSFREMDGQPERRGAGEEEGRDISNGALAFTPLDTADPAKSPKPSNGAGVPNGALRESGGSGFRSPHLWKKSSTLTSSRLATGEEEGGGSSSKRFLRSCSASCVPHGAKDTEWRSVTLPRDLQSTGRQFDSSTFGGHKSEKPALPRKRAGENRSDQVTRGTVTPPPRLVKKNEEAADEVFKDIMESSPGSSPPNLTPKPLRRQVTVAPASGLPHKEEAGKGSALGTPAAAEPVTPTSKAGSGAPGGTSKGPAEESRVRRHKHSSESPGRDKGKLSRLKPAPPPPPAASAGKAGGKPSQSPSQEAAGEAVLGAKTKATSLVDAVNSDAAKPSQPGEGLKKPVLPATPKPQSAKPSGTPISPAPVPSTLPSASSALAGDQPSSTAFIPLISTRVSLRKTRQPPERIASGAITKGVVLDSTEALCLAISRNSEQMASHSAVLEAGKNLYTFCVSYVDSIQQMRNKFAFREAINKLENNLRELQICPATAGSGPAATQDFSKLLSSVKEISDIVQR
Target sequence (Q13671 whole entry, looked up): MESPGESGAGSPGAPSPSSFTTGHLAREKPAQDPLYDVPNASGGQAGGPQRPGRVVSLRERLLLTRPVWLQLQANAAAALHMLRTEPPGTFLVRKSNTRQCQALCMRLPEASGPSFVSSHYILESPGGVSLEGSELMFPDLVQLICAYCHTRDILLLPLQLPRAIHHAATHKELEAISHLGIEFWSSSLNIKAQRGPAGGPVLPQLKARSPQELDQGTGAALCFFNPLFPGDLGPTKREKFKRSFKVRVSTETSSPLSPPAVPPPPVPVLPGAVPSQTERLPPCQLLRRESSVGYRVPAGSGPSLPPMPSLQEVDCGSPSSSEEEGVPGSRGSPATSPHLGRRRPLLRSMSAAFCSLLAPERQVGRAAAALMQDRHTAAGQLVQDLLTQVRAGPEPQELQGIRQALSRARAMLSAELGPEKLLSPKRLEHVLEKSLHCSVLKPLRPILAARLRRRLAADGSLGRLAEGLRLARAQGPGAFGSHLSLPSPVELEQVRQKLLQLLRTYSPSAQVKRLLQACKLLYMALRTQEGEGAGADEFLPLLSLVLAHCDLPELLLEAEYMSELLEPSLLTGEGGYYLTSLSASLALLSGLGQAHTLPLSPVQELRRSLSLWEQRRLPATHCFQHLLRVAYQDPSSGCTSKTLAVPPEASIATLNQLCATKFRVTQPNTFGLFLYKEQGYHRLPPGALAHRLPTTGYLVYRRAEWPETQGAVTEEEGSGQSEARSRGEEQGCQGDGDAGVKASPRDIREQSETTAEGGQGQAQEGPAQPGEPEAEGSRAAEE
PKA-R1A activ: PKA-R1A complex activation. PKA-R1A dissociation, Cy5-IP20 fluorescence polarization; scaled: DMSO 0%, 113 µM cGMP 100%. actives 0.083% (n = 340,000). activation, % at 11.4 µM. P00514+P68181;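 active = percent activation above the mean of all tested compounds plus 3 SD, cut at about 19% in these data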;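 note: higher means more PKAc released from R1A so a rise in polarization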
TbMetRS confirm: confirmation of Trypanosoma brucei MetRS inhibitors | T. brucei MetRS enzyme, luminescence (ATP depletion) | AID 624412 | inhibition, % at 11.9 µM | actives 93% (n = 1,400) | shares compounds with TbMetRS inhib; in the data active = inhibition above about 7%
Jurkat cytotox: counter-screen for T. brucei MetRS inhibitors: Jurkat cell cytotoxicity; Jurkat cells viability, ATP luminescence; shares compounds with TbMetRS inhib; actives 12% (n = 1,400); inhibition, % at 8.3 µM; in the data active = inhibition above about 15%
TbMetRS FP orth: inhibits T. brucei methionyl tRNA synthetase in orthogonal FP test. shares compounds with TbMetRS inhib. purified T. brucei MetRS, fluorescence polarization. inhibition, % at 11.9 µM. actives 44% (n = 1,400). AID 651607; in the data active = inhibition above about 17%
Numbers stand for hits; . = inactive; / = no result shown; ! = not confirmed by another sample.

SMILES	PKA-R2B activ	TbMetRS inhib	H9c2 protect	Rin1 Abl inh	PKA-R1A activ	TbMetRS confirm	Jurkat cytotox	TbMetRS FP orth
COc1ccc(C(=O)Nc2ccccn2)cc1S(=O)(=O)N1CCOCC1	.	.	.	.	.	/	/	/
O=c1c2cc(Cl)ccc2[nH]c(=S)n1Cc1ccco1	.	8.1	.	.	.	13	.	.
Cc1cc(C)n2[nH]c(=O)c(N=Nc3ccc(S(N)(=O)=O)cc3)c2n1	.	.	.	.	.	/	/	/
COc1ccc(N2CCN(c3cc(C(=O)NC4CCCCC4)ncn3)CC2)cc1OC	/	.	.	.	/	/	/	/
O=C(NCCC1=CCCCC1)c1ccc(-n2cncn2)c([N+](=O)[O-])c1	.	14.7	.	.	.	32.5	.	19.8
Cc1ccc(-c2nnn(CC(=O)N(CCCO)C(C(=O)NC3CCCC3)c3ccc(F)cc3)n2)o1 (stereo unspecified)	.	.	.	.	.	/	/	/
Cc1cc2c(c(=O)n1Cc1ccccn1)C(c1ccc3c(c1)OCO3)C(C#N)=C(N)O2 (stereo unspecified)	.	14	.	.	.	.	.	.
NC(=O)CSc1nnc(CSc2ncccn2)n1-c1ccccc1	.	.	.	.	.	/	/	/
Cc1cc(C)c(C)c(S(=O)(=O)Nc2cccc(-n3cnnn3)c2)c1C	.	7.3	.	.	.	17	.	.
COc1ccccc1CNC(=O)CCNC(=O)c1ccco1	.	.	.	.	.	/	/	/
O=c1[nH]c2ccc(Cl)cc2c(=O)n1Cc1ccco1	.	9.4	.	.	.	28	.	.
COc1ccc(C=NNC(=O)c2ccccc2NS(=O)(=O)c2cccs2)cc1O	.	.	.	.	.	/	/	/
COc1ccc(CSCCNC(=S)Nc2ccccc2)cc1Cl	.	28	.	.	.	41	.	22
O=C(COc1ccccc1Cl)NNC(=O)c1ccc(-n2cncn2)c([N+](=O)[O-])c1	.	12.7	.	.	.	42.5	.	21.4
CN(CC(=O)Nc1ccc(Cl)c(C(F)(F)F)c1)C(=O)c1ccc(N2CCOCC2)c([N+](=O)[O-])c1	.	.	.	.	.	/	/	/
COCC(=O)N(C)C[C@H]1N[C@@](C)(C(=O)OC)[C@H]2C(=O)N(C)C(=O)[C@@H]12	.	.	.	.	.	/	/	/
Cc1ccc(S(=O)(=O)N2CCC(C(=O)N3CCc4ccccc43)CC2)cc1C	.	.	.	.	.	/	/	/
COc1cccc(CN2CCCC(C(=O)Nc3ccc(-c4cscn4)cc3)C2)c1 (stereo unspecified)	.	7.4	.	.	.	28	.	.
Cc1cccc(CSc2nnc(-c3ccco3)o2)c1	.	.	.	.	.	/	/	/
O=C(Nc1ccc(Cl)cc1)c1ccc(-n2cncn2)c([N+](=O)[O-])c1	.	42	.	.	.	62	.	33
Cc1ccccc1NC1=C/C(=N\S(=O)(=O)c2cccs2)c2ccccc2C1=O	.	.	.	.	.	/	/	/
Cc1c(NC(=O)COC(=O)c2ccc(O)cc2)c(=O)n(-c2ccccc2)n1C	.	.	.	.	.	/	/	/
CCN(CC)S(=O)(=O)c1cc(NC(=O)c2ccc(-n3cncn3)c([N+](=O)[O-])c2)ccc1C	.	18.2	.	.	.	46.9	34.8	38.5
Cc1ccc(NC(=O)CN2CC(C)SC2=NC2CCCCC2)cc1 (stereo unspecified)	.	12!	.	.	.	25	.	.
O=C(O)/C=C/C(=O)Nc1ccc(-n2nccc2C(F)(F)F)cc1	.	.	.	.	.	/	/	/
O=C(CCC(=O)Nc1nnc(C2CCCCC2)s1)NCc1ccccc1	.	.	.	.	.	/	/	/

Bioassay records as filed in PubChem BioAssay.
